Experimental data of several laboratories.
Protocols differ between the studies behind these lines.
Target: Calcium/calmodulin-dependent protein kinase type II subunit delta (CAMK2D, Homo sapiens, UniProt Q13557)

Compound | assay | setting | endpoint | result
Cn1cncc1[C@@](O)(COc1ccc(C#N)cc1-c1ccc(OC(F)(F)F)cc1)c1ccc(C#N)cc1 | cell-free assay, competition with immobilised ligand | 1 µM | remaining binding | 95%
Nc1ncc(-c2nc(N3CCOCC3)nc(N3CCOCC3)n2)c(C(F)F)n1 | binding, competition with immobilised ligand | 10 µM | remaining binding | 66%
COc1ncccc1-c1cnn2ccc(N3CCN(C(=O)OC(C)C)CC3)nc12 | binding, competition with immobilised ligand | 1 µM | remaining binding | 83%
O=c1[nH]c2ccccc2n1C1CCN(Cc2ccc(-c3[nH]c4cc5ncnc5cc4nc3-c3ccccc3)cc2)CC1 | cell-free assay | 0.5 µM | remaining signal | 97.7%
Cn1cc(-c2cc(F)cc(N3CCn4c(cc5c4CCCC5)C3=O)c2CO)cc(Nc2ccc(N3CCN(C4COC4)CC3)cn2)c1=O | enzyme activity, inhibitor | 0.1 µM | inhibition | 11%
Cc1nn(C)cc1-c1nc2c(N3CCN(Cc4ccc(Cl)cc4)CC3)c(Cl)cnc2[nH]1 | binding, competition with immobilised ligand | 1 µM | remaining binding | 94%
CC(C)(C)c1cc(C=C(C#N)C#N)cc(Br)c1O | enzyme activity, inhibitor | 0.5 µM | remaining activity | 96%
Cn1cc(-c2cccc(N3CCc4c(sc5c4CC(C)(C)C5)C3=O)c2CO)cc(Nc2ccncn2)c1=O | enzyme activity, inhibitor | 1 µM | inhibition | 3%
